T cruzi repl – T. cruzi replication inhibition; AID 1885; inhibition, % (test concentration not listed); 300,000 compounds, 1.4% hits; T. cruzi beta-gal in NIH3T3, luminescence, 90 h;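 active = mean inhibition across valid replicates above about 55%, limit read from the data; inconclusive = mean below that limit but half or more replicates reach it; inactive = mean below it, under half of replicates reach it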;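 also: signal also drops with host cell toxicity which is not excluded here; 0% = plate median of DMSO wells and 100% = zero luminescence signal; higher percent means less beta-gal luminescence so fewer parasites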
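System: NIH/3T3 fibroblasts plus reporter T. cruzi. Medium: DMEM plus 2% FBS. Probe or stimulus: 5000 reporter trypomastigotes per well. Compound: single 50 nL compound addition per well in DMSO. Incubation: co-culture of at least 90 h after 3 h attachment. Detection: GalScreen β-gal luminescence, detergent lysis, 60 min. Evaluation: parasite load inhibition, %.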
aSyn 5UTR inh – 5' untranslated region of α-synuclein, MLPCN primary screen; 300,000 compounds, 0.82% hits; inhibition, % (tested at 7.5 µM); alpha-synuclein 5'UTR reporter, inhibitor activity; in the data active = inhibition above about 60%; inconclusive = no clear call, values can overlap the other calls;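 also: H4 neuroglioblastoma cells stably carrying SNCA 5'UTR luciferase fusion; 0% = DMSO wells and 100% = positive control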
SKKanGAS inh – SKKanGAS growth inhibition | inhibition, % at 7.5 µM | 300,000 compounds, 1.3% hits | S. pyogenes SKKanGAS, kanamycin growth, BacTiter-Glo, 6 h;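 active = mean replicate score, as percent of positive control median, at least 50; inconclusive = mean below 50 but one replicate at or above 50; inactive = mean and every replicate below 50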;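 also: strain carries kanamycin resistance gene driven by streptokinase promoter and grows in 40 µg/ml kanamycin; loss of luminescence reflects streptokinase promoter inhibition or plain growth inhibition; 0% = median of DMSO wells and 100% = positive control at its reference dose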
CSC inhib – cancer stem cell inhibition; cancer stem cell-like cells viability, luminescence; inhibition, % at 7.5 µM; 300,000 compounds, 1.1% hits; in the data active = inhibition above about 75%; inconclusive = no clear call, values can overlap the other calls; tested in HMLE shEcad cells
Mdm2 MdmX PPI – inhibitors of human Mdm2/MdmX interaction; SaOS-2 split-luciferase Mdm2/MdmX complementation, luminescence; 330,000 compounds, 3% hits; inhibition, % at 8 µM; O15151+Q00987;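 active = inhibition of at least 50% at 8 µM in the primary screen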
Target sequence (O15151 whole entry, looked up): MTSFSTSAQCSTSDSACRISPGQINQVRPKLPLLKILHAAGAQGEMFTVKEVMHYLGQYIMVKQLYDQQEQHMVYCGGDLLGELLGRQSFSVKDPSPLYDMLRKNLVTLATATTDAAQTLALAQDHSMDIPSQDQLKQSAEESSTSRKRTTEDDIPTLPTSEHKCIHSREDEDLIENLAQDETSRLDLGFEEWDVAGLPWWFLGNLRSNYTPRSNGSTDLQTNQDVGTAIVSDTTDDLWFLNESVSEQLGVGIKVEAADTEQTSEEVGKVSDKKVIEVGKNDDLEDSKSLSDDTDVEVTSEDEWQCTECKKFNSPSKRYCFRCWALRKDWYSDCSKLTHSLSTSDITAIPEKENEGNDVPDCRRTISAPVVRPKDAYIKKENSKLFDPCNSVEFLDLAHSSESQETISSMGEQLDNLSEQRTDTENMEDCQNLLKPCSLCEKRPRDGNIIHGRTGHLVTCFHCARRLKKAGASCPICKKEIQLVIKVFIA
Target sequence (Q00987 whole entry, looked up): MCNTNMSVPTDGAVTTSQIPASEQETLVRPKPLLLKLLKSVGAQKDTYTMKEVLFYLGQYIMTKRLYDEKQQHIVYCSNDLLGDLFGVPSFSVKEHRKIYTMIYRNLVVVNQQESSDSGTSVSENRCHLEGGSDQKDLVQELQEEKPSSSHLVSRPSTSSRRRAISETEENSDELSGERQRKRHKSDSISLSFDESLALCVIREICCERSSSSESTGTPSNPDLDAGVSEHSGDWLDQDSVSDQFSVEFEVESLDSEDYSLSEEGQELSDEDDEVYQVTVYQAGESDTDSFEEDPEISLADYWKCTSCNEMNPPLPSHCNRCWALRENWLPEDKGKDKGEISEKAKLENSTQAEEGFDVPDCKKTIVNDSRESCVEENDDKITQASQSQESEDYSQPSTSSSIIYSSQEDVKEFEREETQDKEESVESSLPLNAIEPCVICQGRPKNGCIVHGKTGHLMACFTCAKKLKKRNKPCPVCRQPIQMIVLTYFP
Mdm2-MdmX conf – confirmation of human Mdm2/MdmX interaction inhibitors; shares compounds with Mdm2 MdmX PPI; Mdm2-MdmX binding, luminescent assay; inhibition, % at 8 µM; 10,000 compounds, 55% hits; AID 489028; in the data active = inhibition above about 40%
FLuc counter – full-length luciferase inhibition in Mdm2/MdmX counter-screen | shares compounds with Mdm2 MdmX PPI | SaOS-2 full-length luciferase counterscreen, luminescence | inhibition, % at 8 µM | 6,200 compounds, 77% hits | AID 504607;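 active = mean inhibition at 8 µM reaching about 37%, which flags the compound as non-specific, limit read from the data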;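 also: p53-null SaOS-2 cells with luciferase driven by a doxycycline-inducible promoter; compound on cells about two nights before reading with doxycycline added after day one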
* marks the source's active call; other numbers are inactive results; u = inconclusive; x = no result given. In the library only some 5.4% were active in any assay of this set; here they are far more common.

SMILES	T cruzi repl	aSyn 5UTR inh	SKKanGAS inh	CSC inhib	Mdm2 MdmX PPI	Mdm2-MdmX conf	FLuc counter
CC(=O)CC1OC(=O)C(Br)=C1NCc1ccccc1 (configuration not stated)	59*	1	4	41	67*	48*	5
COc1cccc(Nc2nc(N)c([N+](=O)[O-])c(NCc3ccccc3)n2)c1	48	34	12	37	36	x	x
Cn1cc([N+](=O)[O-])c(C(=O)Nc2cc(Oc3cccnc3)cc([N+](=O)[O-])c2)n1	-48	61	9	-16	82*	7	x
C/C(=N\NC(=O)C1COc2ccccc2O1)c1ccc(C)o1 (configuration not stated)	-5	2	0	-12	8	x	x
CCCCN(C)CC(O)Cn1cc(/C=C/C(=O)c2ccc(C)cc2)c2ccccc21 (configuration not stated)	u	-24	7	82*	74*	20	x
c1cncc(Nc2nc(-c3cccnc3)cs2)c1	29	-72	-4	-3	23	x	x
Cc1cc(C)nc(/N=C(\N)Nc2ccccc2-c2ccccc2)n1	24	-1	-1	20	39	x	x
O=S(=O)(/C=C/c1ccccc1)Oc1ccccc1	-2	-80	1	-7	76*	50*	78*
CC1(C(=O)O)CCC(C(=O)Nc2ccccc2)C1(C)C (configuration not stated)	8	-6	3	-6	11	x	x
COc1cccc(/C=C/C(=O)NCc2ccc3c(c2)OCO3)c1	-9	-11	-4	17	-7	x	x
CCN(c1ccccc1)S(=O)(=O)c1ccc(NC(=O)c2nc(S(C)(=O)=O)ncc2Cl)cc1	0	2	-6	99*	99*	96*	51*
O=c1[nH]c(CN2CCN(c3ccc(O)cc3)CC2)nc2scc(-c3ccc(Cl)cc3)c12	19	25	31	105*	59*	54*	58*
O=C(Cc1ccccc1)N/N=C/c1cc(Br)cc(Br)c1O	26	27	112*	29	59*	73*	44*
COc1ccc(NC(=O)COc2cccc3c2OC(C)(C)C3)cc1OC	x	x	x	-2	22	x	x
Cc1nn(C)c(C)c1S(=O)(=O)N(CC(=O)N1CCc2ccccc21)c1ccc(C(C)C)cc1	5	21	3	-3	63*	24	x
Cc1cc(C)c2c(CCl)cc(=O)oc2c1	-6	91*	-2	45	70*	61*	100*
Cc1ccc(-n2nc3c([n+]2[O-])CCc2c-3no[n+]2[O-])cc1	-74	-141	1	8	53*	11	x
FC(F)(F)c1nc2ccccc2n2c(-c3ccc(Cl)cc3)nnc12	0	108*	5	x	96*	96*	41*
COc1ccc(NC(=O)CN(C)C(=O)CSc2nc3ccccc3s2)cc1	-5	21	-4	-5	9	x	x
CCN(Cc1ccccc1)S(=O)(=O)c1ccc(C(=O)N(CCCN(C)C)c2nc3cc4c(cc3s2)OCO4)cc1	37	-14	7	-19	73*	16	x
COc1ccc(NC(=O)c2cccc3c2C(=O)c2ccc(-c4ccc(F)cc4OCc4ccccc4)cc2S3(=O)=O)cc1	x	x	x	9	78*	31	x
O=C(NCc1cccc(C(F)(F)F)c1)c1ccc(=O)[nH]c1	-2	3	-7	-27	-5	x	x
Cc1ccc(CN2C(=O)C(=O)c3cc(C)ccc32)cc1	x	x	x	31	67*	-12	x
COCC1CCCCN1C(=O)c1ccc(OC)c(OC2CCN(C(C)C)CC2)c1 (configuration not stated)	0	-43	-1	-10	-25	x	x
CC[C@]12c3[nH]c4ccc(OC)cc4c3CCN1C(=O)C(CC(=O)NC/C=C(\C)CCC=C(C)C)C[C@@H]2C(=O)N1CCN(C(=O)c2ccco2)CC1 (some centres not stated)	x	x	x	x	26	x	x
SMILES	T cruzi repl	aSyn 5UTR inh	SKKanGAS inh	CSC inhib	Mdm2 MdmX PPI	Mdm2-MdmX conf	FLuc counter
Cc1c(CCOC(=O)CC23CC4CC(CC(C4)C2)C3)sc[n+]1CC(=O)c1ccccc1	35	-39	15	100*	54*	18	x
C=CCN1c2ccccc2C(=O)CS1(=O)=O	x	x	x	-1	-15	x	x
COc1ccc(-c2cc3c(=O)n(CC(=O)NCc4ccccc4F)ncn3n2)cc1	-7	-37	3	-6	70*	0	x
O=[N+]([O-])c1ccc(C(O)C(CO)NC(=S)Nc2ccccc2)cc1 (configuration not stated)	-16	15	21	-8	-2	x	x
O=C(NCc1ccncc1)c1cn(-c2ccccc2)nc1-c1cccnc1	-12	10	1	x	10	x	x
C[C@H](NC(=O)c1[nH]cnc1C(=O)Nc1ccc(Cl)cc1)c1ccccc1	x	x	x	60	61*	29	68*
COc1cc(/C=C/C(=O)OCC(=O)N2CCC(C)CC2)ccc1O	-8	-7	0	-2	-32	x	x
CCOC(=O)c1ccc(S(=O)(=O)N2CCN(C(=O)c3ccccn3)CC2)cc1	x	x	x	-1	16	x	x
CN(C)/C=C1\SC(=S)N(c2ccc(F)cc2)C1=O	0	-26	-3	-4	-24	x	x
CN(Cc1ccc(Cl)c(Cl)c1)C(=O)C1=CC=CN2CCS(=O)(=O)N=C12	x	x	x	6	17	x	x
O=C(c1cccs1)N1CCc2c([nH]c3ccccc23)C1c1ccccn1 (configuration not stated)	8	-25	6	3	11	x	x
O=C(c1ccc(OCCN2CCCCC2)cc1)c1c(-c2ccc(O)cc2)sc2cc(O)ccc12	31	-8	-3	85*	65*	31	x
CCCCC[n+]1ccn(-c2nc3ccccc3nc2[N-]S(=O)(=O)c2ccc(C)cc2)c1	5	18	1	-11	11	x	x
COc1ccc(NC(=O)Nc2ccc(F)cc2F)c(C)c1	-10	-1	15	2	-1	x	x
Cc1cc(C(F)(F)F)nc(SCC(=O)Nc2c(C)n(C)n(-c3ccccc3)c2=O)n1	2	-14	3	-2	26	x	x
C[C@@]12C(=O)Nc3ccc(Cl)cc3C(=O)N1[C@H]1c3cc(Cl)ccc3OC[C@@H]1[C@@H]2c1ccccc1	x	x	x	27	53*	14	x
Cc1cc(NC(=O)C2CCCC2)n(-c2nc3ccccc3[nH]2)n1	10	8	-4	-13	53*	41*	63*
O=C(O)c1cccc(S(=O)(=O)N2CCN(S(=O)(=O)c3ccc4ccccc4c3)CC2)c1	x	x	x	x	9	x	x
O=C(Nc1nc2cc3c(cc2s1)OCCO3)c1ccco1	-7	66*	62*	-1	71*	68*	74*
N/C(Cc1ccc(Cl)cc1)=N\OC(=O)c1ccc2ccccc2c1	15	-19	-4	-5	99*	6	x
